Results collected from several papers.
Protocols differ between the studies behind these lines.
CES2: Cocaine esterase (CES2, Homo sapiens, UniProt O00748)
FPR1: fMet-Leu-Phe receptor (FPR1, Homo sapiens, UniProt P21462)
Oprk1: Kappa-type opioid receptor (Oprk1, Mus musculus, UniProt P33534)
SLC6A2: Sodium-dependent noradrenaline transporter (SLC6A2, Homo sapiens, UniProt P23975)

| Compound | target | test | setting | quantity | result |
| --- | --- | --- | --- | --- | --- |
| O=C(c1ccc(OCCN2CCCCC2)cc1)c1c(-c2ccc(O)cc2)sc2cc(O)ccc12 | CES2 | enzyme activity, inhibitor, fluorescence | with preincubation | IC50 | > 100 µM |
| N#Cc1ccc(C[C@@H](Nc2c(Nc3ccc(Br)cc3)c(=O)c2=O)C(=O)N2CCc3ccccc32)cc1 | FPR1 | calcium signal, agonist | – | EC50 | 32.8 µM |
| CC(C)[C@@H](CN1CCc2ccccc2C1)NC(=O)c1ccc(F)cc1 | Oprk1 | ligand displacement, radioligand | – | Ki | 36.2 µM |
| COc1cc2c(cc1OC)C(=O)/C(=C/c1ccc3ccccc3c1)C2 | CES2 | enzyme activity, inhibitor, fluorescence | with preincubation | IC50 | 10.4 µM |
| CNc1nc(C#Cc2ccc(Cl)s2)nc2c1ncn2[C@H]1[C@H](O)[C@H](O)[C@]2(C(=O)OC)C[C@H]12 | SLC6A2 | ligand displacement, radioligand | – | EC50 | 0.75 µM |
| CCCCC[C@H](O)/C=C/[C@H]1C(=O)C[C@H](O)[C@@H]1C/C=C\CCCC(=O)O | Prostaglandin D2 receptor (PTGDR, Homo sapiens, UniProt Q13258) | G protein activation, agonist, BRET | – | EC50 | 0.00646 µM |
| O=c1cc(-c2ccc(O)cc2)oc2cc(O)cc(O)c12 | NACHT, LRR and PYD domains-containing protein 3 (NLRP3, Homo sapiens, UniProt Q96P20) | binding, SPR | – | Kd | 18.7 µM |
| CNc1nc(N[C@@H]2CCc3c(C#N)cccc32)cc(-c2cccc(N3CCCC3)c2)n1 | WD repeat-containing protein 91 (Homo sapiens, UniProt A4D1P6) | binding, SPR | – | Kd | 1 µM |
| CCOC(=O)[C@@]12C[C@@H]1[C@@H](n1cnc3c(NCCCCCc4ccccc4)nc(I)nc31)[C@H](O)[C@@H]2O | SLC6A2 | ligand displacement, radioligand | – | Ki | 4.6 µM |
| COc1cc2c(cc1OC)C(=O)/C(=C/c1cccc3ccccc13)C2 | CES2 | enzyme activity, inhibitor, fluorescence | with preincubation | IC50 | 15.3 µM |
| CCOC(=O)[C@@]12C[C@@H]1[C@@H](n1cnc3c(NCCCCCCc4ccccc4)nc(I)nc31)[C@H](O)[C@@H]2O | SLC6A2 | ligand displacement, radioligand | – | Ki | 5.4 µM |
| O=c1c(O[C@@H]2O[C@H](CO)[C@H](O)[C@H](O)[C@H]2O)c(-c2ccc(O)c(O)c2)oc2cc(O)cc(O)c12 | srtA (Staphylococcus aureus, UniProt Q2FV99) | binding, SPR | – | Kd | 19.5 µM |
| CCc1ccccc1/C=C1\Cc2cc(OC)c(OC)cc2C1=O | CES2 | enzyme activity, inhibitor, fluorescence | with preincubation | IC50 | 1.48 µM |
| CCOC(=O)[C@@]12C[C@@H]1[C@@H](n1cnc3c(Nc4ccccc4)nc(C#Cc4ccc(Cl)s4)nc31)[C@H](O)[C@@H]2O | SLC6A2 | ligand displacement, radioligand | – | Ki | 2.3 µM |
| N#Cc1ccc(C[C@H](Nc2nnc(-c3cccc(Br)c3)s2)C(=O)N2CCc3ccccc32)cc1 | FPR1 | calcium signal, agonist | – | EC50 | 32.9 µM |
| CNC(=O)[C@@]12C[C@@H]1[C@@H](n1cnc3c(NCc4cccc(Cl)c4)nc(C#Cc4ccc(Cl)s4)nc31)[C@H](O)[C@@H]2O | SLC6A2 | ligand displacement, radioligand | – | Ki | 2.3 µM |
| COc1cc2c(cc1OC)C(=O)/C(=C/c1ccccc1N1CCCC1)C2 | CES2 | enzyme activity, inhibitor, fluorescence | with preincubation | IC50 | 0.72 µM |
| NCC(=O)O | ltaA (Aeromonas jandaei, UniProt O07051) | binding, absorbance | – | Kd | 11000 µM |
| CNc1nc(C#Cc2ccc(Cl)s2)nc2c1ncn2[C@H]1[C@H](O)[C@H](O)[C@]2(CC#N)C[C@H]12 | SLC6A2 | ligand displacement, radioligand | – | EC50 | 3.9 µM |
| CC(C)[C@@H](CN1CCc2ccccc2C1)NC(=O)c1cccc(-c2cccnc2)c1 | Oprk1 | ligand displacement, radioligand | – | Ki | 6.15 µM |
